pIC50: −log10 of the molar value. Calls of active or inactive are those of the source. The rule behind the calls is not given here.
Experiments:
DU-145 [1] = experiment: Cytotoxicity against human DU-145 cells assessed as reduction in cell viability incubated for 48 hrs by MTT assay; assay type: functional
In short: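 DU145 cells grown in DMEM with 10% FBS, penicillin/streptomycin and L-glutamine at 37 °C and 5% CO2. Cells seeded at 14 000/well and allowed to adhere 24 h. Compounds diluted from 10 mM DMSO stocks into medium (final 25–100 μM), DMSO vehicle, triplicate wells, 48 h. MTT 250 μg/mL for 4 h, dissolved in DMSO, A570 (ref 690). Normalized to DMSO; three independent experiments.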

[2] = AUC in Swiss Webster mouse blood at 40 mg/kg, ip by LC-MS/MS analysis; assay type: ADME, organism-based; design: dose 40 mg/kg
In short: (§1)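 Single i.p. dose of 40 mg/kg in Swiss Webster mice; blood, brain and liver taken at several time points. Tissues homogenized in acetonitrile, centrifuged, spin-filtered, dried and reconstituted, with 4,5-diphenylimidazole as instrument standard. Quantified by LC–MS/MS on a C18 column with a formic acid/MeCN gradient. Mean ± SD (n = 4), fitted to a two-compartment PK model.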

[3] = target: T1, Histone deacetylase (Homo sapiens) (UniProt Q13547+O15379+Q9UBN7+Q92769+Q9UQL6+Q8WUI4+Q9BY41+Q96DB2+P56524+Q9UKV0+Q969S8); experiment: Inhibition of HDAC in human DU-145 cells assessed as increase in histone H3 acetylation at 50 to 100 uM after 24 hrs by immunofluorescence microscopy; assay type: cell-based; conditions: dose 50-100 µM
In short: (§2)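 Cells were fixed in 4% PFA and permeabilized in TBS-T/BSA. Staining used anti-acetyl-H3 (Lys9/Lys14) at 1:2000, an AlexaFluor 488 secondary and DAPI. At least five random fields were imaged by fluorescence microscopy; three independent experiments.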

[4] = Toxicity in ip dosed BALB/c mouse assessed as maximum tolerated dose measured after 2 weeks; assay type: organism-based; conditions: in vivo, 336 h
In short: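 Healthy BALB/c mice, compound in 20% DMSO/saline, single i.p. dose. One mouse each at 200, 100 and 50 mg/kg, then 25, 12.5 and 6.25 mg/kg if needed, repeated until a tolerated dose was found. Last test repeated once. Mice weighed daily for 8 days; euthanized at >20% weight loss or overt toxicity. Morbidity/mortality followed over 2 weeks; triplicate experiments.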

Histone deacetylase 2 [5] = target: T2, Histone deacetylase 2 (Homo sapiens, UniProt Q92769); experiment: Inhibition of recombinant human full-length HDAC2 preincubated for 20 mins with DTT followed by enzyme addition and measured after 10 mins by Glo-luminescence assay
T2 sequence (Q92769 whole entry): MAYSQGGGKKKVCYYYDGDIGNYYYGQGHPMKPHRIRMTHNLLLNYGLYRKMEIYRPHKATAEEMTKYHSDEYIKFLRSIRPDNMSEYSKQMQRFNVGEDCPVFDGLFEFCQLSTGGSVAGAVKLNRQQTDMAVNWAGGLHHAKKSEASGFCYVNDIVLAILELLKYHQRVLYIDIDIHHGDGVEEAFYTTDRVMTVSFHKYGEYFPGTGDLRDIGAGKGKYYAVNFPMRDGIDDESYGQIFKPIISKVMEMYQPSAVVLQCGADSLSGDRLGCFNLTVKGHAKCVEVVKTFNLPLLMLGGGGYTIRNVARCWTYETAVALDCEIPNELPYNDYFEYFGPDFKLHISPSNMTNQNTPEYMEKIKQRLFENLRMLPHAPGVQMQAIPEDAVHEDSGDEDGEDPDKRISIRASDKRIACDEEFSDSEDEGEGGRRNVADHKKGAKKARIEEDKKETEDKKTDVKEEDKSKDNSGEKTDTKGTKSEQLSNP
In short: (§3)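 Compounds were serially diluted and incubated with enzyme for 10 min. HDAC-Glo I/II substrate/developer was then added, and luminescence read after 40 min at 23 °C. IC50 from four-parameter fits from two independent titrations, mean ± SD.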

Histone deacetylase 2 [6] = target: T2, Histone deacetylase 2; experiment: Inhibition of recombinant human full-length HDAC2 incubated for 10 mins by Glo-luminescence assay; in short: as §3
DU-145 [7] = experiment: Cytotoxicity against human DU-145 cells assessed as reduction in cell viability at 50 uM incubated for 48 hrs by MTT assay; assay type: functional
In short: (§4)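 DU145 cells in DMEM with 10% FBS were seeded at 14 000 cells/well and allowed to adhere for 24 h. Test agents were diluted from 10 mM DMSO stocks (100, 50, 25 µM; 10, 5, 1.25 nM) and applied in triplicate for 48 h at 37 °C, 5% CO2, with DMSO as vehicle. Read-out was 250 µg/mL MTT for 4 h, DMSO solubilization, and A570 with 690 nm reference. Values normalized to DMSO.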

DU-145 [8] = experiment: Cytotoxicity against human DU-145 cells assessed as reduction in cell viability at 100 uM incubated for 48 hrs by MTT assay; assay type: functional; in short: as §4
Histone deacetylase 1 = Histone deacetylase 1 (Homo sapiens, UniProt Q13547); experiment: Inhibition of HDAC1 in human DU-145 cells assessed as increase in histone H3 acetylation after 24 hrs by immunofluorescence microscopy; assay type: cell-based
Sequence of Histone deacetylase 1 (Q13547 whole entry): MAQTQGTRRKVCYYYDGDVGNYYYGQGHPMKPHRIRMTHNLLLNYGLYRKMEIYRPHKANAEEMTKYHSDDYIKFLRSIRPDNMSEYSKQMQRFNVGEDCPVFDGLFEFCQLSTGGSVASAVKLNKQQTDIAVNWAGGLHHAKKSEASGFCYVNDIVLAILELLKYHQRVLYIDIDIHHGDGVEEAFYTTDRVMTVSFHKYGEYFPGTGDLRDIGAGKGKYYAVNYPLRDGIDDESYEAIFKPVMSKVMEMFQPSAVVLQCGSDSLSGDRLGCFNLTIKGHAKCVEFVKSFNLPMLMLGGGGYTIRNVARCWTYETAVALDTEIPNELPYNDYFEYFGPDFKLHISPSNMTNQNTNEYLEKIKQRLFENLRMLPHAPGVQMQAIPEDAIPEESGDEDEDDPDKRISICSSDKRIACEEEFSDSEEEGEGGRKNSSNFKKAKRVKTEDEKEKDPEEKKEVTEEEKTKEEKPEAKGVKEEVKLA

Histone deacetylase 2 [9] = target: T2, Histone deacetylase 2; experiment: Inhibition of HDAC2 in human DU-145 cells assessed as increase in histone H3 acetylation after 24 hrs by immunofluorescence microscopy; assay type: cell-based
Histone deacetylase 3 = Histone deacetylase 3 (Homo sapiens, UniProt O15379); experiment: Inhibition of HDAC3 in human DU-145 cells assessed as increase in histone H3 acetylation after 24 hrs by immunofluorescence microscopy; assay type: cell-based
Sequence of Histone deacetylase 3 (O15379 whole entry): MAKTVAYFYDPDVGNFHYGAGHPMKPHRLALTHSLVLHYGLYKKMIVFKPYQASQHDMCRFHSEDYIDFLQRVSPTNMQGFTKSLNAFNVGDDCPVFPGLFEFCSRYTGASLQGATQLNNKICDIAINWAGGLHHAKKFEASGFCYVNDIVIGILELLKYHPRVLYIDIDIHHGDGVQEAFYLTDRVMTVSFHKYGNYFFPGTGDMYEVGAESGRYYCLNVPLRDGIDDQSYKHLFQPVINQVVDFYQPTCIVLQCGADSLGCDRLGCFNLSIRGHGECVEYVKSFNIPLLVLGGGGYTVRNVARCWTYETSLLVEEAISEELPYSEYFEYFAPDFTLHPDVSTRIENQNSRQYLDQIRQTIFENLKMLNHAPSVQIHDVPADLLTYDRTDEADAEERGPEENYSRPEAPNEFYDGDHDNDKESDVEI

[10] = target: T3, Protein deacetylase HDAC6 (Homo sapiens, UniProt Q9UBN7); experiment: Inhibition of HDAC6 in human DU-145 cells assessed as increase in histone H3 acetylation after 24 hrs by immunofluorescence microscopy; assay type: cell-based
T3 sequence (Q9UBN7 whole entry): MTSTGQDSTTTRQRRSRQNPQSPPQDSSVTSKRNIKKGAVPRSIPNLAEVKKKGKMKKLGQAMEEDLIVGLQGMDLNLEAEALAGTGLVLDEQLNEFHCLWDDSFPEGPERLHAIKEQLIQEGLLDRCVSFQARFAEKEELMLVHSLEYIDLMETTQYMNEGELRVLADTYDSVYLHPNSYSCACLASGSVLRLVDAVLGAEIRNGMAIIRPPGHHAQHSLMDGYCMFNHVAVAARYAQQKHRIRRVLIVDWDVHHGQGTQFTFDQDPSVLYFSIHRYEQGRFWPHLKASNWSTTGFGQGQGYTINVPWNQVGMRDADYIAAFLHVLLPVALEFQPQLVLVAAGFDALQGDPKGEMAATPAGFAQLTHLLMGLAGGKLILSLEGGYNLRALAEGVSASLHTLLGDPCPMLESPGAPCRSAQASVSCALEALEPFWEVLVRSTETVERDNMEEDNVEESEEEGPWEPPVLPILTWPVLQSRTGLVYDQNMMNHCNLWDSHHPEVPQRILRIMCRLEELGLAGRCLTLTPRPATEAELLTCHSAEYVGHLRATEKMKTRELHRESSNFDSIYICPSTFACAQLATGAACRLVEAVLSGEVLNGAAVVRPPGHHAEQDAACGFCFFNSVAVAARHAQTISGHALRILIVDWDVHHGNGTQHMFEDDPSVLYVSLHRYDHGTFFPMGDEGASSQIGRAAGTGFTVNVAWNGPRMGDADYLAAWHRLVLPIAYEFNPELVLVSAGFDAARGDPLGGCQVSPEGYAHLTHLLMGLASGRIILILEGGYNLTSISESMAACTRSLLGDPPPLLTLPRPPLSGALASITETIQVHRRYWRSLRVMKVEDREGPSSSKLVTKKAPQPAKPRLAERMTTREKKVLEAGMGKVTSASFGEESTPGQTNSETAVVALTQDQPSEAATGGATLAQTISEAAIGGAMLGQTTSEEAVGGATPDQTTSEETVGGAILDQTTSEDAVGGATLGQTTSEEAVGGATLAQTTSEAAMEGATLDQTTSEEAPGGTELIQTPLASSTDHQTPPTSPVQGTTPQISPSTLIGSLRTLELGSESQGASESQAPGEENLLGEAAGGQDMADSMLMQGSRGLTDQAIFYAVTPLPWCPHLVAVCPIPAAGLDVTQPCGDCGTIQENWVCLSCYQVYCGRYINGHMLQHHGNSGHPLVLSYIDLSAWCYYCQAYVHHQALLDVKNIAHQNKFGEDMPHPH

Histone deacetylase 8 = target: T4, Histone deacetylase 8 (Homo sapiens, UniProt Q9BY41); experiment: Inhibition of HDAC8 in human DU-145 cells assessed as increase in histone H3 acetylation after 24 hrs by immunofluorescence microscopy; assay type: cell-based
T4 sequence (Q9BY41 whole entry): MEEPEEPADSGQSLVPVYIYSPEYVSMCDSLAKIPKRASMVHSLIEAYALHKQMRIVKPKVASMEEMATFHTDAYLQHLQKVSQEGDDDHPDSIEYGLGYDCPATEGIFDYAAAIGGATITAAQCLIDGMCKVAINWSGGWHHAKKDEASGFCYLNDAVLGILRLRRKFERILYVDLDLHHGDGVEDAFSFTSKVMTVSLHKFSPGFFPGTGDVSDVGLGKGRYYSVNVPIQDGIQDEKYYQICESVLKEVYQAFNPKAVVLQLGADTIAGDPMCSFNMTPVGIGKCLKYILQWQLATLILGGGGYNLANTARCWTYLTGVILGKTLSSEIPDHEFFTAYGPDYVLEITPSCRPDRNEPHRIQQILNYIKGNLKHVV

[11] = target: T1, Histone deacetylase (Homo sapiens); experiment: Inhibition of HDAC in human DU-145 cells assessed as increase in histone H3 acetylation after 24 hrs by immunofluorescence microscopy; assay type: cell-based; in short: as §2
[12] = Elimination rate in Swiss Webster mouse blood at 40 mg/kg, ip by LC-MS/MS analysis; assay type: ADME, organism-based; in short: as §1
[13] = Drug uptake in BALB/c mouse blood at 40 mg/kg, ip measured upto 60 mins by mass spectroscopy analysis; assay type: ADME, organism-based; conditions: in vivo, 1 h
In short: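 BALB/c mice received 40 mg/kg i.p. Retro-orbital blood was collected under isoflurane, then liver and whole brain after CO2 euthanasia, at 10, 30 and 60 min. Acetonitrile extracts were spin-filtered with 4,5-diphenylimidazole as instrument standard and analysed by LC–MS/MS.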

CC(C)(C)OC(=O)CC(O)/C=C/CCSSCC/C=C/C(O)CC(=O)OC(C)(C)C (configuration not stated)
Activity (DU-145 [1]): Dose-Dependent Effect | CC50 (DU-145 [1]; read-out: LD50 (the source's name)): 39 µM | AUC [2]: 0.0881 µg·h/mL | inhibition [3]: Active | MTD [4]: > 200 mg/kg | pIC50 (Histone deacetylase 2 [5]): 5.00 | pIC50 (Histone deacetylase 2 [6]): 4.00 | inhibition at 50 µM (DU-145 [7]): 50% | inhibition at 100 µM (DU-145 [8]): 80% | pIC50 (Histone deacetylase 1): 5.06 | pIC50 (Histone deacetylase 2 [9]): 5.00 | pIC50 (Histone deacetylase 3): 5.10 | pIC50 [10]: 4.92 | pIC50 (Histone deacetylase 8): 4.96 | inhibition [11]: Dose-Dependent Effect | k el [12]: 0.000367 s⁻¹ | Drug uptake [13]: Active

From ChEMBL document CHEMBL5046273, “Development of a Novel, Small-Molecule Brain-Penetrant Histone Deacetylase Inhibitor That Enhances Spatial Memory Formation in Mice” (J Med Chem, 2022)
